Source: PubChem BioAssay
The list is not random: actives were taken first. Their share in the collection is about 1.5%.
HNF4A DNA FP – change in binding of human HNF4 alpha to DNA; HNF4a-FITC DNA binding, fluorescence polarization, 1 h; activity change, % at 10 µM; P41235; hit rate 0.3% among 360,000; in the data active = activity change above about 30%, passing the limit was not always enough
TPT1 inh – C. albicans TPT1 enzyme inhibition. inhibition, % at 5 µM. AID 1962. hit rate 0.81% among 300,000. recombinant caTPT1, FP RNA substrate dephosphorylation;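 active = inhibition above the mean of all tested compounds plus 3 SD, set per screening campaign, cut at about 24% in these data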;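 also: plate controls were DMSO alone for no effect and ferristatin control at 100 nM for full effect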
CSN deneddyl inh – CSN deneddylation inhibition | AID 651999 | Purified CSN, SCF-Nedd8-OG deneddylation, fluorescence polarization | Q92905 | hit rate 0.38% among 360,000 | inhibition, % at 12.5 µM;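 active = pattern-corrected inhibition above about 35%, with an unprinted fluorescence ratio check between 0.5 and 1.5, limit read from the data, passing the limit was not always enough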;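 also: 0% = enzyme with substrate and 100% = substrate without enzyme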
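Test system: Human Csn5 produced in HEK293T cells | Compound: 12.5 µM single point | Times: 90 min, room temperature | Signal: Fluorescence polarization readout | Read-out basis: % inhibition of substrate cleavage by Csn5 | Controls: no-enzyme wells high, enzyme-with-substrate wells low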
Rpn11 block – blocks the human proteasome subunit Rpn11; O00487; calls only at 20 µM; human 26S proteasome, Ub4-pepOG fluorescence polarization; 20S core pre-blocked with epoxomicin; hit rate 0.59% among 360,000;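 active = inhibition at 20 µM, scaled to each plate's controls, above about 33%, limit read from the data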
Rpn11 inh conf – Rpn11 inhibition confirmation, single concentration; shares compounds with Rpn11 block; purified human 26S proteasome, Ub4-pepOG fluorescence polarization; proteasome pretreated with epoxomicin; inhibition, % at 20 µM; hit rate 29% among 1,900; AID 602318
MMP-2 inh – MMP-2 (human) inhibition counter-screen. shares compounds with Rpn11 block. recombinant MMP-2, FRET peptide cleavage fluorescence. inhibition, % at 20 µM. hit rate 4% among 1,900;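 also: human MMP-2 activated beforehand with APMA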
Thrombin FP – blocks bovine thrombin, flagging nonselective RPN11 hits; shares compounds with Rpn11 block; bovine thrombin cleavage of Ub4-pepOG, fluorescence polarization; AID 602333; inhibition, % at 20 µM; hit rate 13% among 1,900;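 active = mean inhibition at least 40% at 20 µM, or signal 3 deviations below plate average, so some actives read negative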;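 also: plate controls were thrombin with DMSO for no effect and buffer wells lacking thrombin for full effect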
Target sequence (P00735 whole entry, looked up): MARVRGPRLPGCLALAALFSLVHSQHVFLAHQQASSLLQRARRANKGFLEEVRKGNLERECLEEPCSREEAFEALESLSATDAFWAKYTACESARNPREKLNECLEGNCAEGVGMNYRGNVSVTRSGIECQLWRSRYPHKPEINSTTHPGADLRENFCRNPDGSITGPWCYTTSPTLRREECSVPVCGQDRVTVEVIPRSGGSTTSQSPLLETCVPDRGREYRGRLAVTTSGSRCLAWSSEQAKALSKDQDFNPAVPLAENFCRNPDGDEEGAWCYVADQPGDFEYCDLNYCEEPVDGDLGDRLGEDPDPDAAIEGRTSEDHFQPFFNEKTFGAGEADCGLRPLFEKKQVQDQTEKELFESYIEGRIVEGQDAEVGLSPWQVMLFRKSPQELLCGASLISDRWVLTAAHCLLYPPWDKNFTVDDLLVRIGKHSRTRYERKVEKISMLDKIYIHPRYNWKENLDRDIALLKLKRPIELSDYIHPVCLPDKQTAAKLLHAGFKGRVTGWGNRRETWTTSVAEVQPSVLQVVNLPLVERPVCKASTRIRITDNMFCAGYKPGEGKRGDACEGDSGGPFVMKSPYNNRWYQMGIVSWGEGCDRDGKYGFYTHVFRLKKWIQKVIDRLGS
Numbers without * were called inactive; i = inactive; / = not tested or not shown; + = active, no number. Rule as the data show it, unless noted: active = inhibition above about 40%; inactive = the rest.

SMILES	HNF4A DNA FP	TPT1 inh	CSN deneddyl inh	Rpn11 block	Rpn11 inh conf	MMP-2 inh	Thrombin FP
CC(=O)Nc1ccc(NS(=O)(=O)c2ccc(-c3cnc(C4CC4)o3)cc2)cc1	-2	-3	0	i	/	/	/
COc1ccc(S(=O)(=O)N2CCCC(C(=O)NCc3ccncc3)C2)cc1 (centres undefined)	20	-2	5	+	-12	10	-19
Cc1cc(OCC(O)CN2CCc3ccccc3C2)ccc1Cl (centres undefined)	0	-3	-2	i	/	/	/
COC(=O)[C@]12CCCCC=C1N(CCC1=CCCCC1)C(=O)[C@H](CC(=O)N1CCN(C(=O)c3ccco3)CC1)C2	11	/	2	/	/	/	/
O=c1[nH]c(CSc2ncnc3sccc23)nc2cc(C(F)(F)F)ccc12	5	20	16	+	46*	-7	-9
COc1cc(S(C)=O)ccc1-c1nc2ncccc2[nH]1 (centres undefined)	0	0	-4	i	/	/	/
CCN(CC)C(=O)c1ncn2c1C(=O)N(C)CC2	23	/	4	i	/	/	/
COc1ccc(N=Nc2ccc(O)c3ncccc23)cc1	-11	-1	4	i	/	/	/
Cc1cc(C)cc(OCC(=O)OC/C(O)=C(\C#N)c2nc3ccccc3[nH]2)c1	15	20	2	i	/	/	/
COc1cc(-c2ccc(Nc3ccccc3C(=O)O)c(OC)c2)ccc1Nc1ccccc1C(=O)O	-29	/	46	+	41*	72*	-29
CC(CNC(=O)CCn1ccc2cc(S(=O)(=O)N3CCCC3)ccc21)c1ccccc1 (centres undefined)	2	0	-6	i	/	/	/
CCOC1=C2CN(S(=O)(=O)c3ccc(C)cc3)[C@H](c3ccccc3)C[C@@H]2N(S(C)(=O)=O)[C@H](c2ccccc2)C1	14	/	5	+	28	-11	19
O=C(Nc1ccccn1)c1ccc(Br)s1	4	-1	-3	i	/	/	/
O=C(Nn1cnnc1)c1ccc(Br)s1	6	-2	-6	+	-11	2	-9
CCc1ccc(C(=O)NNc2cc(Cl)cc(Cl)c2)cc1	-1	-1	-1	i	/	/	/
N#Cc1c(C(F)(F)F)cc(-c2ccco2)nc1SCc1ccncc1	13	23	25	+	29	-14	18
CC(C)N(C)c1ncnc2c1ncn2[C@H]1CN(Cc2ccc(-c3ccccc3)cc2)C[C@@H](CO)O1	2	/	-2	i	/	/	/
COc1cc2c(C)nc3c(c(C)nn3-c3ccccc3)c2cc1OC	-3	-2	1	i	/	/	/
CCc1ccc(C(C(=O)NCc2ccccc2)N(C(=O)c2csnn2)C2CC2)cc1 (centres undefined)	-2	-2	1	i	/	/	/
COC(=O)c1ccc(Nc2nc(-c3ccncc3)nc3ccccc23)cc1	4	-3	3	+	33	-30	5
COc1ccc(CNC(=O)C(C)OC(=O)c2cccn2C)cc1 (centres undefined)	14	1	6	+	-3	11	-13
CC(=O)N(c1ccc2oc(=O)sc2c1)S(=O)(=O)c1cccc2cccnc12	31*	-4	3	+	8	19	-9
Cn1c(=O)c2c(nc(Oc3ccc4c(c3)OCO4)n2Cc2ccc(F)cc2)n(C)c1=O	29	2	-1	+	2	-25	4
COc1ccc(NC(=O)C2(C)CCN2CC2CCCCC2)cc1OC (centres undefined)	0	/	-3	i	/	/	/
COc1ccc(N2C(=O)c3ccc(NC(C)=O)cc3C2=O)cc1	28	0	3	+	-18	31	-22
SMILES	HNF4A DNA FP	TPT1 inh	CSN deneddyl inh	Rpn11 block	Rpn11 inh conf	MMP-2 inh	Thrombin FP
CC(C)CNC(=O)c1[nH]c(C(F)(F)F)nc1-c1ccccc1	-3	/	-2	i	/	/	/
CNC(=O)c1c(I)c(C(=O)NCC(=O)Nc2c(I)c(C(=O)O)c(I)c(C(=O)NCCO)c2I)c(I)c(N(C)C(C)=O)c1I	-1	0	0	i	/	/	/
Cc1ccc(S(=O)(=O)N2[C@@H](c3ccc4c(c3)OCO4)C(C(=O)O)=C[C@H]2CC2CCCC2)cc1	0	/	3	i	/	/	/
Cc1nnsc1C(=O)NC1CCCc2c1cnn2-c1ccc(F)cc1F (centres undefined)	6	3	-3	+	12	-48	-3
Cc1nc(/N=C\c2ccc(N(C)C)cc2)sc1C	12	-1	-1	i	/	/	/
COc1ccccc1C(=O)C1CCCN(C(=O)c2ccc(Cl)cc2)C1 (centres undefined)	2	/	-5	i	/	/	/
O=C(Nc1ccc(N2CCCC2)cc1)c1cccc(Cl)c1Cl	5	4	1	+	-1	-44	-3
COC(=O)C1=C(C)NC(=O)/C1=C\c1cc(C)n(-c2c(C)cccc2C)c1C	5	-2	16	+	10	-11	-2
Cc1ccccc1OCCOC(=O)c1cc(S(=O)(=O)N2CCOCC2)ccc1C	-9	/	-1	i	/	/	/
CCC1CCCCN1c1ccc([N+](=O)[O-])cc1/C=N/NC(=O)Cn1c2ccccc2c(=O)c2ccccc21 (centres undefined)	14	2	7	+	25	0	8
Cc1ccc(-c2nc3ccccc3o2)cc1NC(=S)NC(=O)c1cc2ccccc2o1	18	0	-5	+	-3	-14	11
O=C(/C=C/c1ccc(F)cc1)Nc1cc(S(=O)(=O)N2CCOCC2)ccc1N1CCOCC1	0	/	2	+	10	8	2
CC(=O)Oc1ccc(/C=C(\NC(=O)c2cccc(Br)c2)C(=O)Nc2ccc(C(=O)O)cc2)cc1	1	1	-1	i	/	/	/
NC(=O)c1c(NC(=O)c2ccco2)sc2c1CCC2	2	0	0	i	/	/	/
O=NN(CC(=O)NN=CC=Cc1ccccc1)CC(=O)NN=CC=Cc1ccccc1	0	/	7	+	21	-7	-31
COc1ccc(-n2nnc3c(=O)n(CC(=O)Nc4ccc5c(c4)OCCO5)cnc32)cc1OC	-1	3	9	+	17	-25	7
CC1(C)C2CCC1(C)C(NCC(O)COc1ccc(C#N)cc1)C2 (centres undefined)	0	-1	3	i	/	/	/
CCCC1=NN2C(=N)/C(=C\c3cc(C)n(Cc4ccccc4)c3C)C(=O)N=C2S1	-1	5	5	i	/	/	/
CC(C)CN(C(=O)CSc1nnc(C2CC2)n1-c1ccccc1)C1CCS(=O)(=O)C1 (centres undefined)	-1	/	-3	i	/	/	/
Cc1ccc(-c2nnc(N3CCOCC3)c3ccccc23)cc1S(=O)(=O)N(C)C	3	/	2	i	/	/	/
CCc1ccc(NC(=O)CS(=O)CC(=O)Nc2ccc(N3CCOCC3)cc2)cc1 (centres undefined)	-4	0	9	+	7	-22	-21
